SR-BI uptake up: activators of SR-BI mediated HDL lipid uptake; CHO ldlA[mSR-BI] cells, DiI-HDL uptake fluorescence, 3 h; 100 = double the neutral-control signal; activation, % at 12.5 µM; actives 0.096% (n = 320,000);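 active = mean replicate activation of at least 60% and every replicate at or above 60%; inconclusive = mean or all-replicate condition met, but not both; inactive = mean below 60% and not all replicates reaching 60%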;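 also: 0% = median plate neutral-control signal and 100% = twice that signal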
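Assay system: LDL receptor-deficient CHO ldlA cells overexpressing murine SR-BI / Medium: BSA-supplemented, HEPES-buffered Ham's F12, pH 7.4 / Probe or stimulus: DiI-labelled HDL at 10 µg/mL final / Timing: compound with DiI-HDL co-incubation, 3 h at 37 °C / Technique: bottom-read cell fluorescence after medium removal, ex 550/em 595 nm / Measure: HDL uptake via cellular fluorescence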
SR-BI DiI inh: blocks mouse SR-BI lipid uptake from DiI-HDL | ldlA[mSR-BI] CHO cells, DiI-HDL uptake fluorescence, 3 h | Q61009 | inhibition, % at 12.5 µM | AID 488896 | actives 0.96% (n = 320,000);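 active = mean replicate inhibition of at least 70% and a set share of replicates each scoring 70 or more; inconclusive = meets just one of the two criteria; inactive = fails both criteria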;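 also: 0% = median of neutral control wells and 100% = median of positive control wells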
Target sequence (Q61009 whole entry, looked up): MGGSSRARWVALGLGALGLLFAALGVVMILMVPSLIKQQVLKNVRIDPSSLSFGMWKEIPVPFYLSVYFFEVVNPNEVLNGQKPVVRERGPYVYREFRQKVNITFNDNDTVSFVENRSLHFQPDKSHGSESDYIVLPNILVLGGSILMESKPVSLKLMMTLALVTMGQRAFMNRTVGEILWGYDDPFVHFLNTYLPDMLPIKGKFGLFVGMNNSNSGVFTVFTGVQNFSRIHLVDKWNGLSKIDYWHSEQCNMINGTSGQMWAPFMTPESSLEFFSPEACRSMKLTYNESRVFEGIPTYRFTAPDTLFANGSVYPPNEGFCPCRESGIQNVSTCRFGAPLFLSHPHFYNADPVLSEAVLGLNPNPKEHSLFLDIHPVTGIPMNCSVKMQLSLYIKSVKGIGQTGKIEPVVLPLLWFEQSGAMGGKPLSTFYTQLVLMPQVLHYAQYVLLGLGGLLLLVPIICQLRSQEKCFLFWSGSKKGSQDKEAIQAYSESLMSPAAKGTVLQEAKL
H9c2 TAG inh: inhibitors of triacylglycerol accumulation; H9c2 cells, Nile Red lipid (TAG) fluorescence; cells loaded with 200 µM oleic acid; inhibition, % at 12.5 µM; actives 0.66% (n = 230,000); AID 651582;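 active = pattern-corrected inhibition of lipid staining of at least 50% with the nuclear-stain viability signal not falling by more than 50%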;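 also: 0% = DMSO wells and 100% = triacsin C control wells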
Bfl-1 A1 inh: inhibitors of the anti-apoptotic protein A1, read as caspase activation; MEF A1-2A-BIM cells, Caspase-Glo 3/7 luminescence, 3 h; percent of clofoctol response, vehicle zero; caspase activation, % (test concentration not listed); actives 0.066% (n = 330,000);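 active = over half of replicate activation scores above 10%, or exactly half above 10 with the replicate mean above 10; inconclusive = replicate mean below 10 yet half the replicates above 10; inactive = over half of replicates below 10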
Vif inh: HIV Vif inhibition. HEK293T cells, Vif self-association by quenched fluorescence, imaging, 24 h. inhibition, % at 7.49 µM. actives 0.35% (n = 340,000). AID 602346; in the data active = inhibition above about 50%, passing the limit was not always enough; inconclusive = no clear call, values can overlap the other calls; inactive = below about 31%
* hit, by the source's call; ? = inconclusive; nt = not tested or not shown; ! = not active in a repeat. Hits are enriched below; roughly 1.6% of the tested compounds scored in any of these assays.

SMILES	SR-BI uptake up	SR-BI DiI inh	H9c2 TAG inh	Bfl-1 A1 inh	Vif inh
Cc1cc(C)nc(N/N=C/C2=C(N3CCOCC3)C(=C\c3ccc(Cl)cc3)/CC2)n1	-74	74*	-24	0	-3
Cc1ccc(C(=O)COC(=O)c2ccc3c(c2)C(=O)N(c2cccc4ncccc24)C3=O)cc1	-3	3	14	6.4*	-1
Cc1ccc(NC(=O)CSc2nnc(-c3ccccn3)n2N)c(Br)c1	nt	nt	5	1	7
CCCCn1c(=O)[nH]c(=O)c2c1nc(CN1C(=O)c3ccccc3S1(=O)=O)n2CCC	7	-7	nt	1	27
CCCSc1ccc([C@H]2N[C@@](CC(C)C)(C(=O)OC)[C@H]3C(=O)N(C)C(=O)[C@@H]23)cc1	-74	74*	12	-1	-4
COc1ccc2cc(CCNS(=O)(=O)c3ccc(NC(C)=O)cc3)c(=O)[nH]c2c1	nt	nt	nt	0	57*
COc1cc2sc3cc(NCc4ccc(C)o4)ccc3c(=O)c2cc1OC	-80	80*	4	-5	nt
COc1ccccc1N1CCN(C(=O)C2c3ccccc3Oc3ccccc32)CC1	-5	5	57*	0	-11
Cc1sc2ncnc(Nc3ccccc3)c2c1C	-12	12	-4	1	nt
O=C(c1ccccc1)C1OC1C(=O)c1ccccc1 (configuration not stated)	-2	2	8	nt	73*
COc1ccc(-n2cc(CNC3CCN(C)CC3)c(-c3cccc(F)c3)n2)cc1	10	-10	17	0	-2
O=C(NC1CCCC1)C(c1cccnc1)N(C(=O)c1csnn1)c1ccc(F)cc1 (configuration not stated)	-6	6	nt	1	17
O=C(CCNC(=O)c1ccccc1Cl)Nc1nnc(C2CC2)s1	20	-20	0	0	-3
CC1=C(C(=O)Nc2ccccc2C(F)(F)F)C(c2sccc2C)NC(=S)N1 (configuration not stated)	-33	33	-7	0	-1
O=C1NC[C@H](CC2CCCCC2)N(CCc2cccc(F)c2)C1=O	17	-17	12	-1	8
CCCC(C)C(=O)Nc1nc(C)c(-c2csc(Nc3cc(OC)ccc3OC)n2)s1 (configuration not stated)	-93	93*	41	0	2
CCOC(=O)C1(C)CCCN(C(=O)c2cccs2)C1 (configuration not stated)	nt	nt	-27	nt	1
Cn1nc(C(=O)Nc2ccc(Br)cc2)cc1C(=O)Nc1ccc(Br)cc1	4	-4	nt	1	38
CCC(C)(C(=O)NC1CCCCC1)N(CC1CCCO1)C(=O)Cc1cccs1 (configuration not stated)	27	-27	-10	-1	4
CCC(C(=O)NC(C)(C)C)N(Cc1ccccc1Cl)C(=O)c1snc(C(N)=O)c1N (configuration not stated)	-6	6	-2	1	25
CCOc1ccc(CCNC(=O)c2nnn(CC(=O)Nc3ccc(OC)c(OC)c3)c2N)cc1OCC	-72	72*	nt	1	2
Cc1ccc2c(c1)N(C(=O)c1ccco1)C(C)(C)c1ssc(=S)c1-2	-94	94*	nt	0	nt
CC(=O)NNc1[nH]c2c(c(=O)c1[N+](=O)[O-])c(=O)n(C)c(=O)n2C	68*	-68	nt	0	-9
Cc1cc(C(=O)CSc2nc(N)cc(=O)[nH]2)c(C)n1CCc1ccc(F)cc1	-90	90*	nt	0	2
CCc1cccc(CC)c1N1C(=O)c2cc(N3CCOCC3)c([N+](=O)[O-])cc2C1=O	-75	75*	nt	0	-4
SMILES	SR-BI uptake up	SR-BI DiI inh	H9c2 TAG inh	Bfl-1 A1 inh	Vif inh
Cc1ccc(NC(=O)C(C)OC(=O)CSc2ccccc2)cc1 (configuration not stated)	12	-12	1	-1	-2
CC(=O)Nc1ccc(-c2csc(N/N=C(/C)c3ccccc3)n2)cc1	-67	67	12	0	6
O=C(N/N=C1\CC2CC=CC12)c1ccc(Br)cc1 (configuration not stated)	15	-15	-13	0	-1
O=C1/C(=C/c2c[nH]c3ccccc23)CCC/C1=C\c1c[nH]c2ccccc12	-89	89*	nt	0	11
COc1ccccc1NC(=O)c1ccc(NC(=O)COC(=O)CC(NC(=O)c2ccccc2Cl)c2ccccc2)cc1 (configuration not stated)	-81	81*	5	0	-2
Cn1c(=O)[nH]c(=O)c2c1[nH]c(=S)n2Cc1ccc(Cl)cc1	9	-9	nt	0	-12
COc1cc2[nH]c(=O)n3nc(-c4ccccc4)nc3c2cc1OC	-5	5	34	0	-2
CCOC(=O)c1c(NC(=O)CCN2C(=O)c3ccccc3C2=O)sc(C(=O)OC(C)C)c1C	-73	73*	nt	-1	-8
COC(=O)c1cccc(NC(=O)NC23CC4CC(CC(C4)C2)C3)c1	-32	32	3	1	-5
O=C(Cc1ccccc1)NCC(=O)Nc1cccc(Cl)c1	nt	nt	nt	3	-3
O=C(CNc1ccccc1)N/N=C/c1cc([N+](=O)[O-])ccc1N1CCCC1	-73	73*	-68	0	-1
COc1ccccc1C(=O)Nc1ccc2c(c1)CN(C(=O)CSC)CC2	-37	37	15	0	-6
O=C(NC1CCCN(Cc2ccccc2F)C1)c1cccs1 (configuration not stated)	7	-7	nt	0	0
CC(=O)c1cccc(NC(=O)CSc2nc3ccccc3c(=O)n2CCCN2CCOCC2)c1	-8	8	10	0	14
Cc1ccc(OCC(=O)N2CCc3ccccc3C2)cc1	18	-18	nt	-1	12
Cc1ccc(NC(=O)/C=C/c2ccco2)nc1	6	-6	18	-2	51*
Cc1n[nH]c(=O)c2c(NC(=O)CSc3ccc(Br)cc3)oc(C)c12	-9	9	0	0	12
O=C1/C(=C/c2ccc(N3CCOCC3)o2)SC(=Nc2ccccc2)N1CCc1c[nH]c2ccccc12	-87	87*	nt	?	nt
COc1ccc(NC(=O)c2sc3nc(-c4cccnc4)ccc3c2N)cc1	-72	?	14	0	92*
Cc1cc(C(=O)N2CCN(c3ccc([N+](=O)[O-])cc3)CC2)c(C)o1	-6	6	-33	0	-33
Cc1cc(C(=O)CCl)c(C)n1CCc1ccc(Cl)cc1	-28	28	59*	14*	1
COc1ccc(-c2csc(NC(=S)NC(=O)/C=C/c3ccc(C(C)C)cc3)n2)cc1OC	-75	75*	-16	0	5
CCc1ccc(NC(=O)CSC2=C(C#N)C(c3ccco3)C3=C(CCCC3=O)N2)cc1 (configuration not stated)	-9	9	14	0	0
CCn1c(SCC(=O)Nc2ccc(N3CCOCC3)cc2)nnc1-c1ccco1	17	-17	1	0	-6
Cc1ccc(C(=O)Nc2nc3ccc(S(C)(=O)=O)cc3s2)o1	95*	-95	8	-15	1

Screens: PubChem BioAssay, several laboratories
